Test results as given in ChEMBL document CHEMBL4350999, “Enhanced tumor retention of NTSR1-targeted agents by employing a hydrophilic cysteine cathepsin inhibitor” (Eur J Med Chem, 2019).

Tests used:
[1] = Drug uptake in kidney of SCID mouse xenografted with human HT-29 cells at 0.37 MBq/mouse, iv measured at 4 hrs using 177Lu labelled compound by gamma counter analysis; type: ADME, organism-based; conditions: in vivo
Summary of the method: (§1)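 Female SCID mice (5 weeks) bore s.c. flank xenografts of HT-29 cells (5 × 10^6 in Matrigel), used at about 80 mm3 (two weeks) and randomized. Each mouse received 10 μCi (0.37 MBq) of HPLC-purified 177Lu-conjugate via tail vein. Tissues were excised, weighed and gamma-counted, expressed as %ID/g; mean ± SD, n = 5.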

[2] = Drug uptake in lung of SCID mouse xenografted with human HT-29 cells at 0.37 MBq/mouse, iv measured at 4 hrs using 177Lu labelled compound by gamma counter analysis; type: ADME, organism-based; conditions: in vivo; summary of the method: as §1
[3] = Drug uptake in brain of SCID mouse xenografted with human HT-29 cells at 0.37 MBq/mouse, iv measured at 4 hrs using 177Lu labelled compound by gamma counter analysis; type: ADME, organism-based; conditions: in vivo; summary of the method: as §1
[4] = Drug uptake in small intestine of SCID mouse xenografted with human HT-29 cells at 0.37 MBq/mouse, iv measured at 72 hrs using 177Lu labelled compound by gamma counter analysis; type: ADME, organism-based; conditions: in vivo; summary of the method: as §1
[5] = Drug uptake in muscle of SCID mouse xenografted with human HT-29 cells at 0.37 MBq/mouse, iv measured at 72 hrs using 177Lu labelled compound by gamma counter analysis; type: ADME, organism-based, Muscle tissue; conditions: in vivo; summary of the method: as §1
[6] = Drug uptake in blood of SCID mouse xenografted with human HT-29 cells at 0.37 MBq/mouse, iv measured at 24 hrs using 177Lu labelled compound by gamma counter analysis; type: ADME, organism-based; conditions: in vivo
Summary of the method: (§2)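 Female SCID mice bearing s.c. flank HT-29 xenografts (5 × 10^6 cells in Matrigel, ~80 mm3). Given 10 μCi (0.37 MBq) 177Lu conjugate i.v. by tail vein; groups sacrificed at 4, 24, 72 h. Tissues weighed and gamma-counted as %ID/g, excretion as %ID; n = 5, mean ± SD. Blocking arms: colchicine 1 mg/kg i.p. beforehand, or D-lysine 40 mg/kg co-injected.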

[7] = Drug uptake in large intestine of SCID mouse xenografted with human HT-29 cells at 0.37 MBq/mouse, iv measured at 24 hrs using 177Lu labelled compound by gamma counter analysis; type: ADME, organism-based; conditions: in vivo; summary of the method: as §1
[8] = Drug uptake in lung of SCID mouse xenografted with human HT-29 cells at 0.37 MBq/mouse, iv measured at 72 hrs using 177Lu labelled compound by gamma counter analysis; type: ADME, organism-based; conditions: in vivo; summary of the method: as §1
[9] = Drug uptake in SCID mouse xenografted with human HT-29 cells assessed as tumour retention level at 0.37 MBq/mouse, iv measured at 4 hrs using 177Lu labelled compound by gamma counter analysis; type: ADME, organism-based; conditions: in vivo; summary of the method: as §2
[10] = Drug uptake in muscle of SCID mouse xenografted with human HT-29 cells at 0.37 MBq/mouse, iv measured at 24 hrs using 177Lu labelled compound by gamma counter analysis; type: ADME, organism-based, Muscle tissue; conditions: in vivo; summary of the method: as §1
[11] = Drug uptake in SCID mouse xenografted with human HT-29 cells assessed as tumour retention level at 0.37 MBq/mouse, iv measured at 72 hrs using 177Lu labelled compound by gamma counter analysis; type: ADME, organism-based; conditions: in vivo; summary of the method: as §2
[12] = Drug uptake in SCID mouse xenografted with human HT-29 cells assessed as tumour retention at 0.37 MBq/mouse, iv measured at 24 hrs using 177Lu labelled compound by gamma counter analysis; type: ADME, organism-based; conditions: in vivo; summary of the method: as §2
[13] = Drug uptake in liver of SCID mouse xenografted with human HT-29 cells at 0.37 MBq/mouse, iv measured at 72 hrs using 177Lu labelled compound by gamma counter analysis; type: ADME, organism-based; conditions: in vivo; summary of the method: as §1
[14] = 1-Octanol-PBS buffer distribution coefficient, log D of natEu labelled compound at pH 7.4 by time resolved fluorescence analysis; type: physicochemical
Summary of the method: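 natEu-labelled conjugate (300 μg) in 0.2 mL PBS pH 7.4 partitioned against 0.2 mL 1-octanol; 100 μL aliquots from each layer dried under vacuum and taken up in water. Time-resolved fluorescence read at 590 nm with 380 nm excitation, and LogD7.4 calculated from the two layers.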

[15] = Drug uptake in brain of SCID mouse xenografted with human HT-29 cells at 0.37 MBq/mouse, iv measured at 24 hrs using 177Lu labelled compound by gamma counter analysis; type: ADME, organism-based; conditions: in vivo; summary of the method: as §1
[16] = Drug uptake in pancreas of SCID mouse xenografted with human HT-29 cells at 0.37 MBq/mouse, iv measured at 72 hrs using 177Lu labelled compound by gamma counter analysis; type: ADME, organism-based; conditions: in vivo; summary of the method: as §1
[17] = Drug uptake in small intestine of SCID mouse xenografted with human HT-29 cells at 0.37 MBq/mouse, iv measured at 24 hrs using 177Lu labelled compound by gamma counter analysis; type: ADME, organism-based; conditions: in vivo; summary of the method: as §1
[18] = Drug uptake in bone of SCID mouse xenografted with human HT-29 cells at 0.37 MBq/mouse, iv measured at 24 hrs using 177Lu labelled compound by gamma counter analysis; type: ADME, organism-based, Bone element; conditions: in vivo; summary of the method: as §2
[19] = Drug uptake in heart of SCID mouse xenografted with human HT-29 cells at 0.37 MBq/mouse, iv measured at 24 hrs using 177Lu labelled compound by gamma counter analysis; type: ADME, organism-based; conditions: in vivo; summary of the method: as §1
[20] = Drug uptake in blood of SCID mouse xenografted with human HT-29 cells at 0.37 MBq/mouse, iv measured at 4 hrs using 177Lu labelled compound by gamma counter analysis; type: ADME, organism-based; conditions: in vivo; summary of the method: as §2
[21] = Drug uptake in pancreas of SCID mouse xenografted with human HT-29 cells at 0.37 MBq/mouse, iv measured at 4 hrs using 177Lu labelled compound by gamma counter analysis; type: ADME, organism-based; conditions: in vivo; summary of the method: as §1
[22] = Drug uptake in kidney of SCID mouse xenografted with human HT-29 cells at 0.37 MBq/mouse, iv measured at 72 hrs using 177Lu labelled compound by gamma counter analysis; type: ADME, organism-based; conditions: in vivo; summary of the method: as §1
[23] = Drug uptake in lung of SCID mouse xenografted with human HT-29 cells at 0.37 MBq/mouse, iv measured at 24 hrs using 177Lu labelled compound by gamma counter analysis; type: ADME, organism-based; conditions: in vivo; summary of the method: as §1
[24] = Drug excretion in SCID mouse xenografted with human HT-29 cells at 0.37 MBq/mouse, iv measured after 72 hrs using 177Lu labelled compound; type: ADME, organism-based; conditions: in vivo; summary of the method: as §2
[25] = Drug uptake in spleen of SCID mouse xenografted with human HT-29 cells at 0.37 MBq/mouse, iv measured at 4 hrs using 177Lu labelled compound by gamma counter analysis; type: ADME, organism-based; conditions: in vivo
Summary of the method: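 Female SCID mice (5 weeks old) received s.c. flank HT-29 cells (5 × 10^6 in Matrigel). At ~80 mm3, two weeks later, mice were randomized and given 10 μCi (0.37 MBq) of purified 177Lu conjugate i.v. by tail vein. Mice were killed at 4, 24 or 72 h. Tissues were weighed and gamma counted as %ID/g, mean ± SD, n = 5. Tumor-to-tissue ratios were calculated.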

[26] = Drug excretion in SCID mouse xenografted with human HT-29 cells at 0.37 MBq/mouse, iv measured at 4 hrs using 177Lu labelled compound by gamma counter analysis; type: ADME, organism-based; conditions: in vivo; summary of the method: as §2
[27] = Drug uptake in brain of SCID mouse xenografted with human HT-29 cells at 0.37 MBq/mouse, iv measured at 72 hrs using 177Lu labelled compound by gamma counter analysis; type: ADME, organism-based; conditions: in vivo; summary of the method: as §1
[28] = Drug uptake in large intestine of SCID mouse xenografted with human HT-29 cells at 0.37 MBq/mouse, iv measured at 72 hrs using 177Lu labelled compound by gamma counter analysis; type: ADME, organism-based; conditions: in vivo; summary of the method: as §1

Work on `Cc1cc(C)c(C(=O)OCC(=O)[C@H](CCCCNC(=O)CNC(=O)[C@@H](CO)NC(=O)[C@@H](CO)NC(=O)[C@@H](CO)NC(=O)Cn2cc(C[C@H](NC(=O)CN3CCN(CC(=O)O)CCN(CC(=O)O)CCN(CC(=O)O)CC3)C(=O)N[C@H](CO)C(=O)N[C@H](CO)C(=O)N[C@H](CO)C(=O)N[C@@H](CCCCN)C(=O)N3CCC[C@H]3C(=O)N(C)[C@@H](CCCNC(=N)N)C(=O)N[C@@H](CCCNC(=N)N)C(=O)N3CCC[C@H]3C(=O)N[C@@H](Cc3c(C)cc(O)cc3C)C(=O)N[C@H](C(=O)N[C@@H](CC(C)C)C(=O)O)C(C)(C)C)nn2)NC(=O)[C@H](Cc2ccccc2)NC(=O)OCc2ccccc2)c(C)c1` yielded a Drug uptake [1] of 58.2 % ID/g, a Drug uptake [2] of 4.5 % ID/g and a Drug uptake [3] of 0.09 % ID/g. For the same compound, the Drug uptake [4] was 4.3 % ID/g, the Drug uptake [5] was 0.15 % ID/g and the Drug uptake [6] was 0.17 % ID/g. The Drug uptake [7] was 2.1 % ID/g, the Drug uptake [8] was 5 % ID/g and the Drug uptake [9] was 7.8 % ID/g. The Drug uptake [10] was 0.35 % ID/g, the Drug uptake [11] was 6.3 % ID/g and the Drug uptake [12] was 10 % ID/g. The Drug uptake [13] was 11 % ID/g, the logD [14] was -2.1 and the Drug uptake [15] was 0.04 % ID/g. The Drug uptake [16] was 0.6 % ID/g, the Drug uptake [17] was 5.5 % ID/g and the Drug uptake [18] was 1.5 % ID/g. It also gave a Drug uptake [19] of 0.9 % ID/g, a Drug uptake [20] of 1.22 % ID/g and a Drug uptake [21] of 0.89 % ID/g. The Drug uptake [22] was 45 % ID/g, the Drug uptake [23] was 6 % ID/g and the Drug excretion [24] was 57 %ID. It also gave a Drug uptake [25] of 16.1 % ID/g, a Drug excretion [26] of 16.6 %ID and a Drug uptake [27] of 0.02 % ID/g. For the same compound, the Drug uptake [28] was 1.6 % ID/g.
